# Bioassay records from PubChem BioAssay.
# Most compounds without a hit are left out; they make up all but 6.8% or so of the library.
# HCV core dimer: blocks dimerization of HCV core protein; TR-FRET GST/Flag-core106 dimerization, 1536-well; inhibition, % at 5 µM; 0.33% of 300,000 active;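 active = inhibition above the mean of all tested compounds plus 3 SD, set per screening campaign, cut at about 45% in these data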
#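 Material: GST/Flag-tagged HCV core106 proteins. Incubation: 4 h, 22.5 °C incubation. Read-out basis: inhibition (%) from 671 over 617 nm ratio. Measured by: TR-FRET, excitation 340 nm, emission 617 and 671 nm.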
# PHOSPHO1 inh: blocks human PHOSPHO1 phosphatase activity; Q8TCT1; recombinant PHOSPHO1, absorbance phosphatase assay; inhibition, % at 13.3 µM; 1.1% of 290,000 active; AID 1565; in the data active = inhibition above about 60%
# Target sequence (Q8TCT1 whole entry, looked up): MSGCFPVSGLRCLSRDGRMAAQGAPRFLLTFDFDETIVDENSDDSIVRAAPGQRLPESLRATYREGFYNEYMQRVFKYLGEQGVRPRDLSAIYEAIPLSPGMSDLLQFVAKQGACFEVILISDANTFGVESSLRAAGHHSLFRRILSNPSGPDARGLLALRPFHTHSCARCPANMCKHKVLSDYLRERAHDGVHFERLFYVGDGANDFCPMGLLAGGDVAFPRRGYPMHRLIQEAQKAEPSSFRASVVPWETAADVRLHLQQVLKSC
# ALR H2O2 inh: human ALR oxidase inhibition via reduced H2O2 | inhibition, % (test concentration not listed) | 3.8% of 290,000 active | P55789 | purified ALR, DTT oxidation, H2O2 HRP-luminol luminescence;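 active = mean replicate inhibition above about 79%, with every replicate also reaching it, limit read from the data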
# Target sequence (P55789 whole entry, looked up): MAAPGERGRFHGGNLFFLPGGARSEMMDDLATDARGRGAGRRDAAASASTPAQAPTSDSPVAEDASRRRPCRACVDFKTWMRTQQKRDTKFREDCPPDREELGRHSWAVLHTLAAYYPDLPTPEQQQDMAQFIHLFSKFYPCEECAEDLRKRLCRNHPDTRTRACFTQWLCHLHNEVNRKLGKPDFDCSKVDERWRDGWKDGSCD
# HSF1 activator: increases HSF-1 driven luciferase reporter signal; activation, % at 9 µM; 1.7% of 300,000 active; NIH3T3-HGL HSF-1 luciferase reporter, MG132, 8 h; 100% = twice DMSO control signal;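 active = mean replicate activation of at least 50% with a set share of replicates each reaching 50%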;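 note: 0% = median of the neutral control wells and 100% = twice that signal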
# AI-2 QS modul: Vibrio harveyi AI-2 quorum sensing modulation. Vibrio harveyi JMH597 AI-2 luminescence/OD600 ratio, 9 h; stronger effect = lower value; strain lacks LuxN and CqsS sensors; 0 = neutral-control median. 0.4% of 300,000 active. activity change, % at 7.5 µM. AID 2094; in the data active = activity change below about -75%, passing the limit was not always enough;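 note: luminescence divided by OD600 gain over 9 h not by final OD600 alone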
# HSF1 inhib: HSF1 inhibition | NIH3T3-HGL HSE-luciferase, MG132-induced, luminescence 8 h; stronger effect = lower value | activity change, negative = inhibition, % at 7.5 µM (by protocol) | 0.77% of 300,000 active | AID 2098;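 active = more than half of replicate wells show activity change below -50%, luminescence cut by over half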;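 note: luciferase reports HSF-1 transcriptional activity via heat shock element; 0% = median of DMSO wells and -100% = zero luminescence signal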
# An asterisk follows results filed as active; . = not tested or not shown.
SMILES,HCV core dimer,PHOSPHO1 inh,ALR H2O2 inh,HSF1 activator,AI-2 QS modul,HSF1 inhib
Cc1cccc(NC(=O)NNC(=O)c2cc3occc3[nH]2)c1C,-2.6,20.7,-1.6,6.6,14.4,-0.7
CC(=O)Nc1ccc(OCc2nnc(-c3ccc(Cl)cc3)o2)cc1,12.7,10.8,2.8,65.2*,8.6,44.1
Cc1cccnc1Nc1nc(-c2ccc(O)cc2)cs1,-5.5,10.7,38.2,14.4,16.2,-4.5
Cn1c(/C(C#N)=C/c2ccc(O)cc2)nc2ccccc21,-3.0,3.8,98.8*,5.9,10.6,4.3
O=C(O)c1ccccc1Sc1c([N+](=O)[O-])cc(C(F)(F)F)cc1[N+](=O)[O-],1.3,-26.9,-11.2,-1.8,23.0,-6.9
Cc1ccc(NC2=C(Cl)C(=O)OC2NC(=O)c2ccccc2)cc1 (stereo not given),-3.8,-7.3,3.8,5.0,13.7,8.0
CN(c1ccc(C(=O)NCc2ccccn2)cc1)S(=O)(=O)c1ccc(Cl)cc1,-7.9,61.0*,1.5,-10.3,-5.2,-2.3
CCCCSc1nc(C)cc(SCC(=O)N/N=C/c2cccc(OC)c2O)n1,9.8,11.5,29.6,84.1*,19.2,41.9
COc1cc(/C=N/O)cc(Br)c1OC,-1.8,0.0,89.8*,-10.7,14.9,-11.9
CN(C)c1ccc(CNc2nc3ccccc3s2)cc1,12.9,29.1,-0.9,-14.4,-9.0,-11.0
O=C(NCCCn1ccnc1)c1ccc(F)cc1,-13.3,14.9,-16.1,1.7,5.4,-6.5
Nc1cccc(-c2nc3ccc(N)cc3s2)c1,0.2,-9.4,99.0*,1.9,14.4,-5.0
CCOc1ccc2nc(SCC(=O)N3CCN(C(=O)c4ccco4)CC3)sc2c1,2.7,3.2,-4.9,11.2,19.6,0.1
O=C(/C=C/c1ccc2c(c1)OCCO2)c1ccccc1,4.8,32.2,.,31.9,-32.4,11.1
O=C(COc1ccc(Cl)cc1)NCCN1CCCC1,2.7,.,-5.7,-0.5,5.8,1.3
Cc1cccc(-c2cccc(NC(=O)C3CCCN(C(=O)c4csc(C)n4)C3)c2)c1 (stereo not given),0.2,11.9,-7.8,59.8*,3.8,38.5
C[C@H]1CCC[C@@]2(O[C@@H](CCO)C[C@@H](O)[C@@H]2O)O1,-15.3,22.1,.,8.5,9.2,0.3
COc1ccc(CC(=O)NNS(=O)(=O)c2cccc([N+](=O)[O-])c2)cc1OC,8.1,19.4,.,1.3,15.0,-0.6
Clc1nc(CN2CCCCC2)nc2sc3c(c12)CCCC3,3.1,-13.4,19.0,25.1,28.4,14.7
CC(=O)NC(=S)NNC(=O)C(c1ccccc1)c1ccccc1,-1.3,43.6,26.0,-6.4,-86.8*,4.0
Cc1cc(=O)[nH]c(N/N=C/c2ccc(O)c(O)c2)n1,-5.2,52.2,99.4*,61.5*,9.3,17.2
Cc1ccc(C2Nc3ccc4ccccc4c3C3=C2C(=O)CC(C)(C)C3)o1 (stereo not given),0.3,-12.7,.,86.4*,21.1,61.2
COc1cc(/C=N/NC(=O)NC2CCCCC2)cc(OC)c1O,-2.7,37.1,98.9*,-11.4,11.0,2.6
COc1ccccc1OCc1ccc(C(=O)NN)o1,-1.3,41.7,90.2*,7.2,3.2,0.8
Cc1cc(Cc2ccc([N+](=O)[O-])cc2)c(C)cn1,-1.4,8.5,-0.5,-9.9,-9.0,-3.0
SMILES,HCV core dimer,PHOSPHO1 inh,ALR H2O2 inh,HSF1 activator,AI-2 QS modul,HSF1 inhib
NC(=O)c1sc2nc(-c3cccs3)ccc2c1N,8.6,24.8,-3.5,7.9,-3.2,9.2
CSC1=C(C#N)C(c2ccncc2)C(C(=O)Nc2ccccc2)=C(C)N1 (stereo not given),2.4,61.5*,-0.2,-9.2,22.8,-5.8
O=C(Nc1ccc2[nH]c(=S)sc2c1)c1ccccc1,-4.6,-16.4,99.2*,-5.6,23.3,3.6
CCc1c(C)nc(SCC(=O)Nc2ccc(Br)cc2)[nH]c1=O,2.4,7.4,-8.8,3.1,106.0,2.6
Cc1cc(SCC(=O)N/N=C/c2ccc(O)c(O)c2O)c(C)cc1Br,4.1,-1.4,95.2*,-29.2,-0.1,-30.6
COc1ccc(-c2nc(-c3cccnc3)no2)cc1OC,3.0,11.7,1.5,7.6,28.5,6.1
Cc1ccc(-n2nc(C(=O)NCc3ccco3)c3c4ccccc4n(C)c3c2=O)cc1,46.8*,-3.3,-9.1,20.5,-12.1,14.2
